Reference: ChEMBL document CHEMBL4251743, “Absolute Configuration and Pharmacology of the Poison Frog Alkaloid Phantasmidine” (J Nat Prod, 2018)
The source made the active and inactive calls. The calls are words filed in the database; no cut-off is given here.

Legend:
[1] = test system: Mus musculus; experiment: Toxicity in iv dosed albino mouse measured after 1 hr; assay type: organism-based; details: in vivo
[2] = target: T1, Neuronal acetylcholine receptor; alpha4/beta2 (Homo sapiens, UniProt P17787+P43681); experiment: Agonist activity at human alpha4beta2 nAChR by cell-based rubidium flux assay
In short: (§1)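 Stably transfected cells expressing rat α3β4 or human α4β2 nAChR were used near confluence. They were preloaded with 86Rb+, washed, stimulated with test agonist, and the medium was separated before lysis. Efflux was taken as medium counts over total counts. Results are the mean ± SEM of 3–4 independent experiments.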

[3] = target: T2, Neuronal acetylcholine receptor subunit alpha-7 (Rattus norvegicus, UniProt Q05941); experiment: Agonist activity at rat alpha7 nAChR expressed in Xenopus oocytes at -60 mV holding potential by electrophysiology method; assay type: cell-based
In short: (§2)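 Defolliculated X. laevis oocytes were injected with about 50 nL of rat subunit mRNA at 1 μg/μL. For α3β2 and α4β2 the subunits were mixed 1:1. Recording was by two-electrode voltage clamp at −60 mV and about 24 °C, with perfusion in HEPES-buffered NaCl/KCl/CaCl2/MgCl2. Agonist was applied for 3–4 s every 4–5 min. Peak currents were normalised to 1 mM ACh (nAChR) or 10 μM mCPBG (5-HT3A) and fitted to the Hill equation.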

[4] = target: T3, Neuronal acetylcholine receptor; alpha4/beta2 (Rattus norvegicus, UniProt P09483+P12390); experiment: Agonist activity at rat alpha4beta2 expressed in Xenopus oocytes at -60 mV holding potential by electrophysiology method; assay type: cell-based; in short: as §2
[5] = target: T1, Neuronal acetylcholine receptor; alpha4/beta2; experiment: Agonist activity at human alpha4beta2 nAChR by cell-based rubidium flux assay relative to 100 uM nicotine; in short: as §1
[6] = test system: Mus musculus; experiment: Toxicity in Swiss-Webster mouse assessed as piloerection at 50 ug/kg, iv; assay type: organism-based; details: in vivo, 0.05 mg/kg
In short: (§3)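 Weanling male White Swiss-Webster mice (15–20 g) were fasted for 12 h. Compound in physiological buffered saline was given intravenously via the tail vein. Mice were then returned to their pens for observation of signs.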

[7] = test system: Mus musculus; experiment: Toxicity in Swiss-Webster mouse assessed as elevated respiration at 50 ug/kg, iv; assay type: organism-based; details: in vivo, 0.05 mg/kg; in short: as §3
[8] = species: Homo sapiens; experiment: Selectivity ratio of Ki for displacement of [3H]epibatidine from alpha3beta4 nAChR (unknown origin) expressed in HEK cell membranes to Ki for displacement of [3H]epibatidine from alpha4beta2 nAChR (unknown origin) expressed in HEK cell membranes
[9] = target: T2, Neuronal acetylcholine receptor subunit alpha-7; experiment: Displacement of [3H]epibatidine from alpha7 nAChR (unknown origin) expressed in HEK cell membranes after 4 hrs by liquid scintillation counting method
In short: (§4)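 Incubation was 4 h at room temperature, followed by rapid filtration, washing and liquid scintillation counting. Nonspecific binding was defined with 300 μM nicotine. Values are the mean ± SEM of four measurements.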

[10] = test system: Mus musculus; experiment: Toxicity in Swiss-Webster mouse assessed as death at 50 ug/kg, iv measured within 30 secs; assay type: organism-based; details: in vivo, 0.05 mg/kg, 0.5 min; in short: as §3
[11] = test system: Mus musculus; experiment: Toxicity in iv dosed Swiss-Webster mouse; assay type: organism-based; details: in vivo; in short: as §3
[12] = target: Neuronal acetylcholine receptor; alpha3/beta4 (Rattus norvegicus) (UniProt P04757+P12392); experiment: Agonist activity at rat alpha3beta4 nAChR by cell-based rubidium flux assay relative to 100 uM nicotine
In short: as §1, with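 “counts. […]” for “counts.”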

[13] = test system: Mus musculus; experiment: Toxicity in Swiss-Webster mouse assessed as piloerection at 40 ug/kg, iv; assay type: organism-based; details: in vivo, 0.04 mg/kg; in short: as §3
[14] = target: Neuronal acetylcholine receptor; experiment: Displacement of [3H]epibatidine from rat forebrain nAChR after 4 hrs by liquid scintillation counting method; in short: as §4
[15] = target: T4, Neuronal acetylcholine receptor; alpha3/beta4 (Rattus norvegicus, UniProt P04757+P12392); experiment: Displacement of [3H]epibatidine from alpha3beta4 nAChR (unknown origin) expressed in HEK cell membranes after 4 hrs by liquid scintillation counting method; in short: as §4
[16] = target: T3, Neuronal acetylcholine receptor; alpha4/beta2; experiment: Displacement of [3H]epibatidine from alpha4beta2 nAChR (unknown origin) expressed in HEK cell membranes after 4 hrs by liquid scintillation counting method; in short: as §4
[17] = target: T5, Neuronal acetylcholine receptor; alpha4/beta2 (Rattus norvegicus) (UniProt P09483+P12390); experiment: Agonist activity at rat alpha4beta2 expressed in Xenopus oocytes at -60 mV holding potential by electrophysiology method relative to acetylcholine; assay type: cell-based; in short: as §2
[18] = target: Neuronal acetylcholine receptor subunit alpha-7 (Rattus norvegicus) (UniProt Q05941); experiment: Agonist activity at rat alpha7 nAChR expressed in Xenopus oocytes at -60 mV holding potential by electrophysiology method relative to acetylcholine; assay type: cell-based; in short: as §2
[19] = test system: Mus musculus; experiment: Toxicity in Swiss-Webster mouse assessed as elevated respiration at 40 ug/kg, iv measured within 1 min; assay type: organism-based; details: in vivo, 0.04 mg/kg; in short: as §3
[20] = test system: Mus musculus; experiment: Toxicity in Swiss-Webster mouse assessed as elevated respiration at 40 ug/kg, iv; assay type: organism-based; details: in vivo, 0.04 mg/kg; in short: as §3
[21] = test system: Mus musculus; experiment: Toxicity in Swiss-Webster mouse assessed as piloerection at 40 ug/kg, iv measured within 1 min; assay type: organism-based; details: in vivo, 0.04 mg/kg; in short: as §3
[22] = test system: Mus musculus; experiment: Toxicity in Swiss-Webster mouse assessed as hyperactivity at 50 ug/kg, iv; assay type: organism-based; details: in vivo, 0.05 mg/kg; in short: as §3
[23] = species: Homo sapiens; experiment: Selectivity ratio of EC50 for agonist activity at rat alpha3beta4 nAChR (unknown origin) to EC50 for agonist activity at alpha4beta2 nAChR (unknown origin)
[24] = test system: Mus musculus; experiment: Toxicity in Swiss-Webster mouse assessed as tonic-clonic seizures at 50 ug/kg, iv measured within 30 secs; assay type: organism-based; details: in vivo, 0.05 mg/kg, 0.5 min; in short: as §3
[25] = target: T4, Neuronal acetylcholine receptor; alpha3/beta4; experiment: Agonist activity at rat alpha3beta4 nAChR by cell-based rubidium flux assay; in short: as §1
[26] = target: T5, Neuronal acetylcholine receptor; alpha4/beta2 (Rattus norvegicus); experiment: Agonist activity at rat alpha4beta2 expressed in Xenopus oocytes at 10 nM at -60 mV holding potential in presence of dihydro-beta-erythroidine by electrophysiology method; assay type: cell-based
[27] = target: T6, Neuronal acetylcholine receptor; alpha3/beta2 (Rattus norvegicus) (UniProt P04757+P12390); experiment: Agonist activity at rat alpha3beta2 expressed in Xenopus oocytes at 10 nM at -60 mV holding potential in presence of dihydro-beta-erythroidine by electrophysiology method; assay type: cell-based
[28] = target: T7, 5-hydroxytryptamine receptor 3A (Rattus norvegicus) (UniProt P35563); experiment: Agonist activity at rat 5HT3A expressed in Xenopus oocytes at -60 mV holding potential by electrophysiology method relative to metachlorophenylbiguanide; assay type: cell-based; in short: as §2
T7 sequence (whole entry): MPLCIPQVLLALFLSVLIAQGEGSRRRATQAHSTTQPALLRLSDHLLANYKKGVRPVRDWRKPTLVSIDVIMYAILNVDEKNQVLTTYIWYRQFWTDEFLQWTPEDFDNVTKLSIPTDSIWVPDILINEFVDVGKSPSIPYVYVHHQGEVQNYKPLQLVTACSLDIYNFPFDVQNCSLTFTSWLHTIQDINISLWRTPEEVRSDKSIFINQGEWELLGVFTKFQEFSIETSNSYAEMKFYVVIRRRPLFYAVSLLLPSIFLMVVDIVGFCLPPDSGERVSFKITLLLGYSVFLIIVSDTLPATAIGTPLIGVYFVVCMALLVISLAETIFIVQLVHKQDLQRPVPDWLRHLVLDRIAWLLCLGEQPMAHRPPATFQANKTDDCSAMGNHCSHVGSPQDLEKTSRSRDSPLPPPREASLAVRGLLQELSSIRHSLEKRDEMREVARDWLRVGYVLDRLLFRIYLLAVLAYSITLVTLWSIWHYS

[29] = species: Rattus norvegicus; experiment: Selectivity ratio of EC50 for rat alpha7 nAChR expressed in Xenopus oocytes to EC50 rat alpha4beta2 expressed in Xenopus oocytes; assay type: cell-based
[30] = target: Neuronal acetylcholine receptor subunit alpha-7 (Rattus norvegicus) (UniProt Q05941); experiment: Agonist activity at rat alpha7 nAChR expressed in Xenopus oocytes at 10 uM at -60 mV holding potential by electrophysiology method in presence of methyllycaconitine; assay type: cell-based
[31] = target: Neuronal acetylcholine receptor; alpha3/beta2 (Rattus norvegicus, UniProt P04757+P12390); experiment: Agonist activity at rat alpha3beta2 expressed in Xenopus oocytes at -60 mV holding potential by electrophysiology method; assay type: cell-based; in short: as §2
[32] = target: T7, 5-hydroxytryptamine receptor 3A (Rattus norvegicus); experiment: Agonist activity at rat 5HT3A expressed in Xenopus oocytes at 100 uM at -60 mV holding potential in presence of tropisetron by electrophysiology method; assay type: cell-based
In short: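 Oocytes expressing rat 5-HT3A were held at −60 mV under two-electrode voltage clamp. Tropisetron (30 nM) was pre-applied for 2 min before 100 μM agonist was applied, with n=4.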

[33] = target: T6, Neuronal acetylcholine receptor; alpha3/beta2 (Rattus norvegicus); experiment: Agonist activity at rat alpha3beta2 expressed in Xenopus oocytes at -60 mV holding potential by electrophysiology method relative to acetylcholine; assay type: cell-based; in short: as §2
[34] = target: T8, 5-hydroxytryptamine receptor 3A (Rattus norvegicus, UniProt P35563); experiment: Agonist activity at rat 5HT3A expressed in Xenopus oocytes at -60 mV holding potential by electrophysiology method; assay type: cell-based; in short: as §2
T8 sequence (P35563 whole entry): T7 sequence (whole entry)

[35] = test system: Mus musculus; experiment: Toxicity in Swiss-Webster mouse assessed as elevated respiration at 10 mg/kg, iv; assay type: organism-based; details: in vivo; in short: as §3
[36] = test system: Mus musculus; experiment: Toxicity in Swiss-Webster mouse assessed as piloerection at 10 mg/kg, iv; assay type: organism-based; details: in vivo; in short: as §3
[37] = test system: Mus musculus; experiment: Toxicity in Swiss-Webster mouse assessed as hyperactivity at 10 mg/kg, iv; assay type: organism-based; details: in vivo; in short: as §3

T4 sequence (P04757 whole entry): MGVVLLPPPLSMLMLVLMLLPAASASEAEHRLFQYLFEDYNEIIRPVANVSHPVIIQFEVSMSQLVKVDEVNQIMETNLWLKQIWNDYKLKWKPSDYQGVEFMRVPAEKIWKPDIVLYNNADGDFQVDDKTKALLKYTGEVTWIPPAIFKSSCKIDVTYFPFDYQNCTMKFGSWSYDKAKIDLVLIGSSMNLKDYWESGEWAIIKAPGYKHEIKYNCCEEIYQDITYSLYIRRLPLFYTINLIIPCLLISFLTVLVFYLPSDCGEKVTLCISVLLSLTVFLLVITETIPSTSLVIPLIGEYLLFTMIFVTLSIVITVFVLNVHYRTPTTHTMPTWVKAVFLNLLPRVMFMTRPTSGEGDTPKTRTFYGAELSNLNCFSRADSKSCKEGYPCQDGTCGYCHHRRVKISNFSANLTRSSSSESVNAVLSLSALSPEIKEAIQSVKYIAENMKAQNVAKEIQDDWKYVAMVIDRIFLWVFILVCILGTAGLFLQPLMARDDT
T4 sequence (P12392 whole entry): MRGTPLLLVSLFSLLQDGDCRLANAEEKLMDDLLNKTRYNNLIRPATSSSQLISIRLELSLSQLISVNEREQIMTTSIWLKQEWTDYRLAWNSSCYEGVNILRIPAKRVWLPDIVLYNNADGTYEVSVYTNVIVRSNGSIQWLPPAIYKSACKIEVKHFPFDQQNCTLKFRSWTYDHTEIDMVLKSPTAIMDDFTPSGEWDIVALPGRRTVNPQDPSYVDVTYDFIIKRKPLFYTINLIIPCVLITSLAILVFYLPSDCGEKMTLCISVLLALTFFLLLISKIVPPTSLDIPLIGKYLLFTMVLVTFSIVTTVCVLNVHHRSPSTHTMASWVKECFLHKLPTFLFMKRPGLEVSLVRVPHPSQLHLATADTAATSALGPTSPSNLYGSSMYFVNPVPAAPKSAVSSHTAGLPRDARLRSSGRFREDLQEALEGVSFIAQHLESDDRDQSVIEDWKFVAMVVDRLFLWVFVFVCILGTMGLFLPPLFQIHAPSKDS
T3 sequence (P09483 whole entry): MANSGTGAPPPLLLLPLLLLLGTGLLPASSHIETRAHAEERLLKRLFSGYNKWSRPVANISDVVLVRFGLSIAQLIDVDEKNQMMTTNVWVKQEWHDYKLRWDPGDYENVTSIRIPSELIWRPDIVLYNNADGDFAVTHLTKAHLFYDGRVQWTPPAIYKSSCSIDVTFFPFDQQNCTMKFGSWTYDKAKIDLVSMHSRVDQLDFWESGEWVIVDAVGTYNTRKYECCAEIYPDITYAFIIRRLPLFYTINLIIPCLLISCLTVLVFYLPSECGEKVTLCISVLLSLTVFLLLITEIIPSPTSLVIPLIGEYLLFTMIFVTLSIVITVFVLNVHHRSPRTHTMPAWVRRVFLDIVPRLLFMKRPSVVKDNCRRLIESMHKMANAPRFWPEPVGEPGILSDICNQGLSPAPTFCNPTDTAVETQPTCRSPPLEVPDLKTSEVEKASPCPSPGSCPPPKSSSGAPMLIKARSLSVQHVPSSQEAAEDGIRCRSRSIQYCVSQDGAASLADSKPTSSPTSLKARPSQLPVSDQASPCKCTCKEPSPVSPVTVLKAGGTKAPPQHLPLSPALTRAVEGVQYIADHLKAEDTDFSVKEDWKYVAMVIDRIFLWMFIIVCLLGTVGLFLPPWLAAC
T3 sequence (P12390 whole entry): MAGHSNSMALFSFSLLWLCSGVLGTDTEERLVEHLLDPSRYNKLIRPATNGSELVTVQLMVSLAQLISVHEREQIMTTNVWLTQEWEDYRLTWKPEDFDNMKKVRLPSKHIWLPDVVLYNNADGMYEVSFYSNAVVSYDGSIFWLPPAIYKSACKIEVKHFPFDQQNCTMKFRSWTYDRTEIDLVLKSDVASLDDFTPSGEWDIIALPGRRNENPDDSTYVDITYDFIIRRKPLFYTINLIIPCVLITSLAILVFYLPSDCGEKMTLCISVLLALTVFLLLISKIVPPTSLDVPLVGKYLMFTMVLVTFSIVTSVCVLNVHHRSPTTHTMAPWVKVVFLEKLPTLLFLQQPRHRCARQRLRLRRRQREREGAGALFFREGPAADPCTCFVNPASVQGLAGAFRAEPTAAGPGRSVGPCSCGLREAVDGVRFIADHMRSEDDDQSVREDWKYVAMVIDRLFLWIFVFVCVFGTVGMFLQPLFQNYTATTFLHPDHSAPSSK
Chain of Neuronal acetylcholine receptor subunit alpha-7 (Rattus norvegicus) (Q05941 whole entry): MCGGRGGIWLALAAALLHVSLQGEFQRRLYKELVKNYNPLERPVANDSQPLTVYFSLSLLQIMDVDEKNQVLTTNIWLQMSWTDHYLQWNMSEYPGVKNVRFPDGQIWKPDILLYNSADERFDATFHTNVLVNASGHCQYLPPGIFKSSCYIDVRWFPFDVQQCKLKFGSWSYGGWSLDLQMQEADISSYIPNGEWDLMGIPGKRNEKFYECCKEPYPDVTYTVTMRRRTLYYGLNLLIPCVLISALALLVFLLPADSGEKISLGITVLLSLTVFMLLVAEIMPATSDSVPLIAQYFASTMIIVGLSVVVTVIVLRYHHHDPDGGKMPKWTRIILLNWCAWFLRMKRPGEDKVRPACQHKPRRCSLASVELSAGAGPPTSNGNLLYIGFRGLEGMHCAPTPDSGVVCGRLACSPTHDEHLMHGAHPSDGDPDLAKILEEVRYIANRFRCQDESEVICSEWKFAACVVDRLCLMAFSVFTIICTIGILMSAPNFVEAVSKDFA
T2 sequence (Q05941 whole entry, the tested form may be a part): as the sequence (Q05941 whole entry) above
T1 sequence (P17787 whole entry): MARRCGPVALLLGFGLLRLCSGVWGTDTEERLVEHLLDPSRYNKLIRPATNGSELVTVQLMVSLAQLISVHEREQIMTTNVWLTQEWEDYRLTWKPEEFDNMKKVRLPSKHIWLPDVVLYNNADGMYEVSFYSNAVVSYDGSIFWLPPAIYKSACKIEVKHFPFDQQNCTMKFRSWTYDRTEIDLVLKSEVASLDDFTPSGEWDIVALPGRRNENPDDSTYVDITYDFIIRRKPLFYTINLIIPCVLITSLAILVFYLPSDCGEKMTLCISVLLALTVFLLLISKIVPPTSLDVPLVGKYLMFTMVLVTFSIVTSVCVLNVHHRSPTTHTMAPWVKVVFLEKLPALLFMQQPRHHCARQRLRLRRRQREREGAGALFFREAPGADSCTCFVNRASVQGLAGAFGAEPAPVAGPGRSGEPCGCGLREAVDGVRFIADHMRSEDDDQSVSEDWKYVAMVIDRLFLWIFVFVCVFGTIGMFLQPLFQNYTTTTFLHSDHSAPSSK
T1 sequence (P43681 whole entry): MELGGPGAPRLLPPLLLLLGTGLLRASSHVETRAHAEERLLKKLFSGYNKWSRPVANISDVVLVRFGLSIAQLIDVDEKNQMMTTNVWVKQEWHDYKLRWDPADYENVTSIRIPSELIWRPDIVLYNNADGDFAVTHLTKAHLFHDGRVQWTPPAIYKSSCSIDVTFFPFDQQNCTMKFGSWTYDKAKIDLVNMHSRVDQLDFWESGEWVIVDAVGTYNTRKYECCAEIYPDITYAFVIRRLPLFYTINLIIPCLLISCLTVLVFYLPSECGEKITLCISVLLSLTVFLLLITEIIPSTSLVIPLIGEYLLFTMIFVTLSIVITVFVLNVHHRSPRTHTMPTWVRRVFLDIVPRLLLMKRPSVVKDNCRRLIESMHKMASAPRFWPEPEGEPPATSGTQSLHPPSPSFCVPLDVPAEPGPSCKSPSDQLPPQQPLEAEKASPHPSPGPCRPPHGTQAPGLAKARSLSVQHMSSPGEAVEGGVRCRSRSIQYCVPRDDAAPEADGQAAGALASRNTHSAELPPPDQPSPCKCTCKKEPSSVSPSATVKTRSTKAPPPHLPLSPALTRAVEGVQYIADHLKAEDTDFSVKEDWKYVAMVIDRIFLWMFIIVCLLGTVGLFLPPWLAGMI
Chain of Neuronal acetylcholine receptor; alpha3/beta2 (P04757 whole entry): as the sequence (P04757 whole entry) above
Chain of Neuronal acetylcholine receptor; alpha3/beta2 (P12390 whole entry): as the sequence (P12390 whole entry) above

Structure (SMILES) | LD50 [1] [mg/kg] | EC50 [2] [nM] | EC50 [3] [nM] | EC50 [4] [nM] | Emax [5] [%] | Ratio Ki [8] | Ki [9] [nM] | LD50 [11] [mg/kg] | Emax [12] [%] | Ki [14] [nM] | Ki [15] [nM] | Ki [16] [nM] | Imax [17] [%] | Imax [18] [%] | Ratio EC50 [23] | EC50 [25] [nM] | other results
CN1CCC[C@H]1c1ccccc1 | 0.3 | 2100 |  |  |  |  |  |  |  |  |  |  |  |  |  |  | 
Clc1ccc2c(n1)O[C@]13CC[C@H]1NC[C@H]23 |  | 200 | 4000 | 1.5 | 45 | 34 | 4.4 | 0.072 | 91 | 0.87 | 9.1 | 0.27 | 0.37 | 1.1 | 2.9 | 570 | Activity [6]: Toxic; Activity [7]: Toxic; Activity [10]: Toxic; Activity [13]: Toxic; Activity [19]: Non-Toxic; Activity [20]: Toxic; Activity [21]: Non-Toxic; Activity [22]: Toxic; Activity [24]: Toxic
Clc1ccc2c(n1)OC13CCC1NCC23 (racemic) |  | 200 | 9900 | 3.1 | 42 | 31 | 5.4 | 0.27 | 91 | 1.1 | 11 | 0.35 | 0.32 | 1.08 | 3.7 | 750 | Activity [26]: inactive; Activity [27]: inactive; Imax [28]: 0.79%; Ratio EC50 [29]: 3200; Activity [30]: inactive; EC50 [31]: 19000 nM; Activity [32]: inactive; Imax [33]: 0.25%; EC50 [34]: 29000 nM
Clc1ccc(C2CC3CCC2N3)cn1 (racemic) [EPIBATIDINE] |  |  |  |  | 135 |  |  | 0.0015 | 114 |  |  |  |  |  |  |  | 
O=c1cccc2n1C[C@@H]1CNC[C@H]2C1 [CYTISINICLINE] | 1.73 |  |  |  |  |  |  |  |  |  |  |  |  |  |  |  | 
Clc1ccc2c(n1)O[C@@]13CC[C@@H]1NC[C@@H]23 [PHANTASMIDINE] |  | 56000 | 21000 | 45 | 110 | 33 | 130 | > 10 | 53 | 29 | 390 | 12 | 0.43 | 1.02 | 0.49 | 27000 | Activity [35]: Toxic; Activity [36]: Toxic; Activity [37]: Toxic
